The source of these data is ChEMBL document CHEMBL2016511, “Development of clickable active site-directed photoaffinity probes for γ-secretase” (Bioorg Med Chem Lett, 2012).

The target of experiment [1] is Presenilin-1 (Homo sapiens) (UniProt P49768). As to the kind of experiment: Binding affinity to PS1 N-terminal fragment in human HeLa cell membrane at 20 nM by photo-affinity in-gel fluorescence method. Type of experiment: cell membranes. The procedure, abridged: (§1)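 HeLa membranes photolabeled with probe at 20 nM, with or without 1 μM competitor GSI L458, then ~350 nm irradiation. Click reaction with TAMRA-azide, then acetone precipitation to remove excess reagent. Resolubilized in loading buffer, separated by SDS-PAGE, and scanned for in-gel fluorescence of PS1-NTF and PS1-CTF bands. Coomassie staining confirmed equal loading.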

Experiment [2] shares this target. As to the kind of experiment: Binding affinity to PS1 Carboxy-terminal fragment in human HeLa cell membrane at 20 nM by photo-affinity in-gel fluorescence method in presence of GSI L458. The class given is cell membranes. The procedure, abridged:
as §1

Experiment [3] in a line: Inhibition of gamma-secretase in CHO-APP cells assessed as amyloid beta-42 production using APP as substrate. The class given is cell-based. To be noted: Cricetulus griseus.
The target of experiment [4] is Presenilin-1 (Homo sapiens) (UniProt P49768). The experiment in a line: Binding affinity to PS1 N-terminal fragment in human HeLa cell membrane at 20 nM after 1 hr by photo-affinity based Western blot analysis. Type of experiment: cell membranes. The procedure, abridged: (§2)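 HeLa membranes (800 μg in 1.2 mL PBS) incubated 1 h at 37 °C with probe at 20 nM, with or without 1 μM competitor GSI. Photoirradiated at ~350 nm for 30 min at 4 °C, then pelleted. Click with biotin-azide (0.1 mM), TCEP 1.0 mM, CuSO4 1.0 mM, TBTA 0.1 mM, 1 h at room temperature. Solubilized in RIPA, streptavidin pull-down, SDS-PAGE, Western blot with PS1-NTF, PS1-CTF or SPP antibodies.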
For orientation: Immunoblotting shows a protein as a band on a membrane.

The test system of experiment [5] is HeLa. As to the kind of experiment: Binding affinity to SPP in human HeLa cell membrane at 20 nM after 1 hr by photo-affinity based Western blot analysis. Type of experiment: cell membranes. The procedure, abridged: as §2
Experiment [6] concerns the target Presenilin-1 (Homo sapiens) (UniProt P49768). As to the kind of experiment: Binding affinity to PS1 N-terminal fragment in human HeLa cell membrane at 20 nM by photo-affinity in-gel fluorescence method in presence of GSI L458. Type of experiment: cell membranes. The gist of the method:
as §1

Experiment [7] has the same target. The experiment in a line: Binding affinity to PS1 Carboxy-terminal fragment in human HeLa cell membrane at 20 nM after 1 hr by photo-affinity based Western blot analysis. The class given is cell membranes. The procedure, abridged: as §2
Experiment [8] has the same target. The experiment in a line: Binding affinity to PS1 N-terminal fragment in human HeLa cell membrane at 20 nM after 1 hr by photo-affinity-based Western blot analysis in presence of GSI L458. Type of experiment: cell membranes. The gist of the method:
as §2

The target is the same in experiment [9]. As to the kind of experiment: Binding affinity to PS1 Carboxy-terminal fragment in human HeLa cell membrane at 20 nM by photo-affinity in-gel fluorescence method. Type of experiment: cell membranes. The gist of the method:
as §1

The source made the active and inactive calls. The rule behind the calls is not given here.

Take `C#CCCCCNC(=O)[C@H](Cc1ccccc1)NC(=O)[C@H](CC(C)C)NC(=O)[C@H](Cc1ccccc1)C[C@@H](O)[C@H](Cc1ccccc1)NC(=O)c1ccc(C(=O)c2ccccc2)cc1`: the outcome in [1] and in [4] was Active. Also, the result in experiment [2], in [5], in experiment [6], in experiment [7], in experiment [8] and in experiment [9] was inactive. Besides, in experiment [3], the IC50 (commonly the concentration needed to halve the response being measured) worked out at 1000 nM.

As to `CC(C)C[C@H](NC(=O)[C@H](Cc1ccccc1)C[C@@H](O)[C@H](Cc1ccccc1)NC(=O)OC(C)(C)C)C(=O)N[C@@H](Cc1ccccc1)C(N)=O`, the IC50 in experiment [3] was 36 nM.

On to `C#CCCCCNC(=O)[C@H](Cc1ccc(C(=O)c2ccccc2)cc1)NC(=O)[C@H](CC(C)C)NC(=O)[C@H](Cc1ccccc1)C[C@@H](O)[C@H](Cc1ccccc1)NC(=O)OC(C)(C)C`, for which the outcome in [1], in experiment [2], in [4] and in experiment [6] was inactive. The IC50 in experiment [3] was determined as 4 nM. In addition, the result in experiment [5], in [7] and in experiment [9] was Active.

With `CC(C)C[C@H](NC(=O)[C@H](Cc1ccccc1)C[C@@H](O)[C@H](Cc1ccccc1)NC(=O)OC(C)(C)C)C(=O)N[C@@H](Cc1ccc(C(=O)c2ccccc2)cc1)C(=O)NCCCCCNC(=O)CCCC[C@@H]1SC[C@@H]2NC(=O)N[C@@H]21`, the IC50 in experiment [3] came out at 30 nM.

`CC(C)C[C@H](NC(=O)[C@H](Cc1ccccc1)C[C@@H](O)[C@H](Cc1ccccc1)NC(=O)c1ccc(C(=O)c2ccccc2)cc1)C(=O)N[C@@H](Cc1ccccc1)C(=O)NCCCCCNC(=O)CCCC[C@@H]1SC[C@@H]2NC(=O)N[C@@H]21`: the concentration for half-maximal inhibition (IC50) in experiment [3] was determined as 817 nM. For the same compound, the result in [4] was Active. Further, the result in experiment [8] was inactive.
